ROMK mod: modulates human ROMK potassium channel activity; Tet-inducible ROMK, thallium flux fluorescence; actives lie on both sides; P48048; B-score at 10 µM; 2% of 130,000 active;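 active means signal ratio slope over the read window, or its plate-corrected B-score, at least 3 SD from the plate mean, either direction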;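 further: B-score of the F/F0 ratio slope over 7 to 12 s after thallium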
KCC2 mod: modulates chloride dependent transport by human KCC2. Q9H2X9. KCC2 cells, thallium flux FluoZin-2 fluorescence. B-score of Tl+ flux slope (higher = more flux/activation; lower = inhibition) at 10 µM. 2.2% of 190,000 active;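 active means thallium flux slope and its plate-corrected score both differing from the plate sample mean at a set confidence after two filtering rounds, in either direction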;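 further: slope of fluorescence scaled to starting intensity during 10 to 20 s after thallium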
Rad51 HR inh: blocks human Rad51 in homologous recombination; Q06609; hRad51 DNA strand exchange, fluorescence dequenching; inhibition, % at 10 µM; 0.085% of 200,000 active; AID 1385;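 active means inhibition above 40% at the single screening dose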;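 further: 0% = DMSO control wells and 100% = blanks with heterologous ssDNA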
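Assay system: Human Rad51 nucleoprotein filaments preassembled on unlabelled ssDNA | Reagent: Donor/quencher-labelled 47-bp dsDNA substrate | Doses: One concentration, 10 µM final | Times: 37 °C 15-min filament assembly, 30-min compound preincubation, 15-min exchange | Technique: Fluorescein emission 520 nm, excitation 485 nm | Benchmarks: Plate control and blank wells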
PKD1 inh: PKD1 (human) kinase inhibition | Q15139 | PKD1 kinase fluorescence polarization assay | inhibition, % (test concentration not listed) | 0.056% of 200,000 active | AID 797; in the data active means inhibition above about 50%
Target sequence (Q15139 whole entry, looked up): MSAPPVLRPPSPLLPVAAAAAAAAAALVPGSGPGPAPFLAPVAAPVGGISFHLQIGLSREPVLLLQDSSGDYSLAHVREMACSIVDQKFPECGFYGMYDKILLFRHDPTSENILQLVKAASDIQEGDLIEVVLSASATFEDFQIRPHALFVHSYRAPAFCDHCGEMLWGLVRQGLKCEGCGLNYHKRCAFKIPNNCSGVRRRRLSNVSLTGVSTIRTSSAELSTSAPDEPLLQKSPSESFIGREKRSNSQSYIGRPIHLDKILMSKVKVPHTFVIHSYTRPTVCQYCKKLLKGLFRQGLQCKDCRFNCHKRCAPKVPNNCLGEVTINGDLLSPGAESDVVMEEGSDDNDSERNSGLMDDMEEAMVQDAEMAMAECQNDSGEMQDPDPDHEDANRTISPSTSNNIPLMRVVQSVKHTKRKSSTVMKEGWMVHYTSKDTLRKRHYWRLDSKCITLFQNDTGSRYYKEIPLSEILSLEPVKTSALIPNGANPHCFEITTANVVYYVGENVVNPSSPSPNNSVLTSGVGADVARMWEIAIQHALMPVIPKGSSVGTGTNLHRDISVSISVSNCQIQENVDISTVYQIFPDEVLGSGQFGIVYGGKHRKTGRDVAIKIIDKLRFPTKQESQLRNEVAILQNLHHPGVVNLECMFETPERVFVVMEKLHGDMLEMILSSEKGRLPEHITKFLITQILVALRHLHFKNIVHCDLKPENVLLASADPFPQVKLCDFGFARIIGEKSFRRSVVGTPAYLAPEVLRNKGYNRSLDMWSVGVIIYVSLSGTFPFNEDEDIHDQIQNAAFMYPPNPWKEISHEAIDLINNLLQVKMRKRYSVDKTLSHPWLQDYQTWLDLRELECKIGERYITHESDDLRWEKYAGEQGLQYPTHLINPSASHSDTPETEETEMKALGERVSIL
KCC2 secondary: KCC2 (human) modulation, secondary assay. HEK293-KCC2, thallium flux, FluoZin2 fluorescence; active compounds read high. AID 1713. shares compounds with KCC2 mod. 15% of 3,700 active. normalised thallium flux (F/F0 slope) at 10 µM;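 active means thallium flux slope above the same plate's solvent-only control mean plus 3 SD; inconclusive means the two replicate wells disagree; inactive means no significant difference from solvent-only control wells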
KCC2 bumet counter: thallium flux persisting under bumetanide in KCC2 cells, counter-screen secondary assay. AID 1714. normalized thallium flux at 10 µM. HEK293-KCC2 + bumetanide/ouabain, thallium flux FluoZin2; active compounds read high. 49% of 3,700 active. shares compounds with KCC2 mod;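 active means thallium entry rate above the same plate's blocked-transporter control wells by more than 3 SD; inconclusive means the two repeat wells disagree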;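 further: raw slope of fluorescence over initial fluorescence between 10 and 20 s after thallium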
KCC2 sec2: KCC2 (human) modulation, second secondary assay. 23% of 3,700 active. normalized thallium flux at 10 µM. HEK293-KCC2, thallium flux FluoZin2 fluorescence; actives lie on both sides; F/F0 rise rate, 10–20 s post-thallium. AID 1715. shares compounds with KCC2 mod;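 active means thallium flux slope more than 3 SD above or below the plate's solvent-only control mean, mostly below; inconclusive means the two repeat wells disagreed; inactive means no significant shift from solvent-only controls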;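 further: raw slope with 0.1% DMSO as baseline and bumetanide as block control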
HEK counter1: parental HEK flux effect, counter-screen; 46% of 3,700 active; thallium flux rate (normalised fluorescence) at 10 µM; HEK293 parental cells, thallium flux FluoZin2, ouabain; baseline-ratio fluorescence slope, 10–20 s after thallium; shares compounds with KCC2 mod;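 active means thallium flux rate significantly above the same plate's solvent-only control wells, beyond their mean plus 3 SD; inconclusive means the two replicate wells gave conflicting results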
KCC2 retest ouab: KCC2 (human) modulation, ouabain retest | shares compounds with KCC2 mod | HEK293-KCC2, thallium flux FluoZin2 fluorescence; bidirectional: low = inhibitor, high = activator | raw Tl+ flux slope (below DMSO = inhibition, above = activation) at 10 µM | 48% of 3,700 active;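 active means thallium flux slope beyond 3 SD from same-plate DMSO control mean in most replicates, usually higher, sometimes lower; inconclusive means repeat tests gave conflicting results; inactive means no significant difference from controls in most replicates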;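 further: slope of initial-normalized fluorescence between seconds 10 and 20 after thallium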
HEK counter2: acts in parental HEK cells, second KCC2 counter-screen. shares compounds with KCC2 mod. AID 1718. thallium flux slope at 10 µM. HEK293 parental, thallium flux FluoZin-2 fluorescence slope. 33% of 3,700 active;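 active means thallium flux slope above the same plate's solvent-control mean plus 3 SD in both duplicate wells; inconclusive means duplicate wells that disagreed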;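 further: run without ouabain in cells lacking the KCC2 cotransporter; slope of fluorescence scaled to its starting value between 10 and 20 s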
Active calls of the source: *; i = inactive; ? = inconclusive; nt = no result given. Rows were chosen to be rich in hits. Some 3% of all compounds tested hit in one or more screens of this group.

SMILES	ROMK mod	KCC2 mod	Rad51 HR inh	PKD1 inh	KCC2 secondary	KCC2 bumet counter	KCC2 sec2	HEK counter1	KCC2 retest ouab	HEK counter2
COc1ccccc1Oc1nc2c(c(=O)n(Cc3ccccc3F)c(=O)n2C)n1C	nt	6.1	3	-4	nt	nt	nt	nt	nt	nt
O=C(/C=C/c1cccc(F)c1)N1CCc2ccccc21	0.43	-0.23	8	5	nt	nt	nt	nt	nt	nt
COc1ccc(-c2nnc(S/C(=C/c3ccc(Cl)cc3)C(=O)O)o2)cc1	-1.3	-3*	-1	2	0.0082	0.0055*	0.023*	0.0077	0.016*	0.0099
O=C(NC(=S)NCCC1=CCCCC1)c1ccccc1Br	0.35	46*	4	3	?	0.041*	0.048*	0.039*	0.043*	0.025*
COc1ccc(C(=O)CC(=O)c2ccccc2O)cc1OC	0.65	7.1*	3	4	0.0075	0.011*	0.037	0.013*	0.023	0.011
CC(C)OCCCn1c(=S)[nH]c2ncccc2c1=O	nt	13*	nt	-10	0.017*	0.034*	0.031	0.016*	0.03*	0.012*
Oc1ccccc1Nc1nc(NCC2CCCO2)c2ccccc2n1 (stereo not given)	-0.12	-0.45	nt	-5	nt	nt	nt	nt	nt	nt
COc1ccc(Oc2c(Cl)cnn(-c3ccc(F)cc3)c2=O)cc1	nt	-3.1*	20	1	0.0084	?	0.032	0.0062	0.017*	0.0092
O=C(Nc1ccc(Cl)c(Cl)c1)Nc1cc(S(=O)(=O)N2CCOCC2)ccc1N1CCCC1	-1.2	-0.073	3	-11	nt	nt	nt	nt	nt	nt
CCC(OC(C)=O)c1cc2c(cc1[N+](=O)[O-])OCCO2 (stereo not given)	0.44	-0.65	-3	1	nt	nt	nt	nt	nt	nt
O=C(NNC(=O)c1oc2ccccc2c1-n1cccc1)c1ccco1	0.46	nt	nt	-2	0.0074	0.024*	0.04*	0.019*	0.03*	0.019*
CCN(C(=S)Nc1ccc(Oc2ccccc2)cc1)c1ccccc1	nt	-0.49	-7	-4	nt	nt	nt	nt	nt	nt
CCN(CC)C(=O)C(=O)N/N=C/c1ccc(C(=O)OC)cc1	nt	-0.088	nt	-2	nt	nt	nt	nt	nt	nt
Cc1cccc(C(=O)Nc2nnc(-c3ccncc3)o2)c1	-0.35	0.7	7	-5	nt	nt	nt	nt	nt	nt
O=C(NNC(=S)Nc1ccc(F)cc1)c1ccccc1OC(F)F	0.95	0.33	8	3	nt	nt	nt	nt	nt	nt
C/C(=N\NC(=S)NCCc1ccccc1)c1ccc(Cl)cc1	0.31	6.2*	4	-5	0.0061	0.014*	0.03	0.014*	0.023	?
O=C(COc1ccc([N+](=O)[O-])cc1)NNC(=S)NC(=O)c1ccc(Br)cc1	-1.6	6*	-1	-4	?	0.029*	0.03	0.018*	0.027*	?
CSCCC(NC(=O)c1ccccc1Br)C(=O)Nc1ccc(C)cc1 (stereo not given)	-0.43	0.11	1	2	nt	nt	nt	nt	nt	nt
Cc1cccc(-c2nc(CS(=O)CC(=O)N3CCc4ccccc4C3)c(C)o2)c1 (stereo not given)	nt	nt	3	-15	0.0074	0.0053	?	0.007	?	0.01
CC(/C=C1\SC(=S)N(CCCC(=O)Nc2ccc(C(=O)O)c(O)c2)C1=O)=C\c1ccccc1	nt	-4.7*	-7	-2	0.0061	0.0043	0.026	0.0068	0.014*	0.0095
CCN(CC)c1ccc(/C=C2\C(=O)c3ccc(C(=O)O)cc3C2=O)cc1	nt	i	i	-4	nt	nt	nt	nt	nt	nt
CC(=O)Oc1ccc(C(=O)Nc2nnc(C)s2)cc1	nt	2.4*	-2	-4	0.0086	0.0066	0.03	0.0066	0.019	?
